The source of these data is PMC13080778 (The Journal of general physiology, 2026).

The target of data set [1] is CaV1.4 M1426A (Homo sapiens, UniProt O60840, M1426A). The data set can be described thus: Whole-cell patch-clamp of ICa in HEK293T cells, CaV1.4 M1426A mutant. The class given is cell-based. On the technique in general: The patch-clamp technique gives a direct electrical read-out from membranes.
The target in data set [2] is CaV1.4 (Homo sapiens, UniProt O60840). In kind it is cell-based. The note with it: for IC50: inhibition of ICa, Hill fit.
Chain of CaV1.4 (O60840 whole entry): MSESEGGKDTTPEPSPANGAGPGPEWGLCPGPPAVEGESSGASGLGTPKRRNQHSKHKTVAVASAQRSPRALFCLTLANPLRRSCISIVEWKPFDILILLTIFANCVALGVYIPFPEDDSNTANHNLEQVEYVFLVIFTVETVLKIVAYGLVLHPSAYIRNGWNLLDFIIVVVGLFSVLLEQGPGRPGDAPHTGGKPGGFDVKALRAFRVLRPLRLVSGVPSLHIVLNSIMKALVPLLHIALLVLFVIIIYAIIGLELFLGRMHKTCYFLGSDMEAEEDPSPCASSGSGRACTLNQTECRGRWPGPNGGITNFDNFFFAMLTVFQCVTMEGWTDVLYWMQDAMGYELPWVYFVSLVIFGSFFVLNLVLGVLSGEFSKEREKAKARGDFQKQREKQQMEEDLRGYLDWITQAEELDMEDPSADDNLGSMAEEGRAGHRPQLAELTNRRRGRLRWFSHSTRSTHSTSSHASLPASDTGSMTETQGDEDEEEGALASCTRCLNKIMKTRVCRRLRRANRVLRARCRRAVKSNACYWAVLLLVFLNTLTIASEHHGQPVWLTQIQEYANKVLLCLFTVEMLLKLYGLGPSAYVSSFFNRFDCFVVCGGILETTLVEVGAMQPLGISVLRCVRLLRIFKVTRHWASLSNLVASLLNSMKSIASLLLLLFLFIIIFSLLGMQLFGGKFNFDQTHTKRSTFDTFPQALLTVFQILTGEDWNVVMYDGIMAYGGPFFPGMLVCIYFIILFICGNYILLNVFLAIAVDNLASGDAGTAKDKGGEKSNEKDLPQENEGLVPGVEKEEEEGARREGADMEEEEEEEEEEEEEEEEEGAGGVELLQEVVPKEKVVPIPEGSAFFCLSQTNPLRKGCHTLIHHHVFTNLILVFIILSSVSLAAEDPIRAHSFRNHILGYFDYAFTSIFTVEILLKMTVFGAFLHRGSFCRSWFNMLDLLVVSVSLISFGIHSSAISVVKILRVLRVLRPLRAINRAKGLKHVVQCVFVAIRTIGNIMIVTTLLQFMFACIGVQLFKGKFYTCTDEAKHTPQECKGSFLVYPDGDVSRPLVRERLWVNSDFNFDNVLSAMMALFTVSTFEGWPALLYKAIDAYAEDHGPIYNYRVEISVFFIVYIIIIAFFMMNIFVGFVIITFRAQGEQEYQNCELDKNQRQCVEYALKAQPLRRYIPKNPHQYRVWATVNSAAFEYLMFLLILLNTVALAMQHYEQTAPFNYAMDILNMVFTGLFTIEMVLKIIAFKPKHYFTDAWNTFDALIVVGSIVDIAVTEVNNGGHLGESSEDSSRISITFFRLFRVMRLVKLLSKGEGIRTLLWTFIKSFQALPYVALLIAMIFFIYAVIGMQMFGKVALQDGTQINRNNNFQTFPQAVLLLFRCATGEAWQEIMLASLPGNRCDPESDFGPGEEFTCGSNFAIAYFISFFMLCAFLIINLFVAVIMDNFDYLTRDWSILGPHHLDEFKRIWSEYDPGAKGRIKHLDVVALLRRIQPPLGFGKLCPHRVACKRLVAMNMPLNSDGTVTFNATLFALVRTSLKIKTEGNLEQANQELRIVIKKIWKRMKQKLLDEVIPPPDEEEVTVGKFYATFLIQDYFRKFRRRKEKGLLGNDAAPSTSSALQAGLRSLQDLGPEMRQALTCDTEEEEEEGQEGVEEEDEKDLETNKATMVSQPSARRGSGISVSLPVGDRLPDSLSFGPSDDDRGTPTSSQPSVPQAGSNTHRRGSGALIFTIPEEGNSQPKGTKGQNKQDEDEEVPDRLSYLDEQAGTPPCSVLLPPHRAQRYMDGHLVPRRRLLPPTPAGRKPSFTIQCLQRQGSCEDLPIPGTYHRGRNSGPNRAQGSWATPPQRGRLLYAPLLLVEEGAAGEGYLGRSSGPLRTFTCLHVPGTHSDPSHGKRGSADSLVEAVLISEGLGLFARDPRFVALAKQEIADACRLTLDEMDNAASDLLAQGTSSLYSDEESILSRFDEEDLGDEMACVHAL
Chain of CaV1.4 (Q08289 whole entry partner): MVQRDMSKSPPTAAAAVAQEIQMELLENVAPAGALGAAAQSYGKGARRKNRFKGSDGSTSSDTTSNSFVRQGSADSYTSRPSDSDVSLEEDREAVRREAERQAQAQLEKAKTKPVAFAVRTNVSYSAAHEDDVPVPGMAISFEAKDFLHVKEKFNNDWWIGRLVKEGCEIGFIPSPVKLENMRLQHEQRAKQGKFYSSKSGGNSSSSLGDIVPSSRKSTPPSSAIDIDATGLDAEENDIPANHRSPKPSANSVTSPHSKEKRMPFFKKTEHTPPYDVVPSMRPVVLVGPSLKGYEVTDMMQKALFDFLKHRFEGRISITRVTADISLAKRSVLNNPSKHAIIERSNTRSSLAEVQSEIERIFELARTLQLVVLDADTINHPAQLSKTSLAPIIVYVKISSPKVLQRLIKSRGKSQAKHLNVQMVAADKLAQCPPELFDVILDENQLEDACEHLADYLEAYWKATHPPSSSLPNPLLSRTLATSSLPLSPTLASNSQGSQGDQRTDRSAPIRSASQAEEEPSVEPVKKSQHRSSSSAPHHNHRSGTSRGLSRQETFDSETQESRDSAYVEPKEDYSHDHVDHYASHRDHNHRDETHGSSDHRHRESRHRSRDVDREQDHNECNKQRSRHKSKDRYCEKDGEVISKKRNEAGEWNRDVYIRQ
Chain of CaV1.4 (Q7Z3S7 20-991 partner limits assumed): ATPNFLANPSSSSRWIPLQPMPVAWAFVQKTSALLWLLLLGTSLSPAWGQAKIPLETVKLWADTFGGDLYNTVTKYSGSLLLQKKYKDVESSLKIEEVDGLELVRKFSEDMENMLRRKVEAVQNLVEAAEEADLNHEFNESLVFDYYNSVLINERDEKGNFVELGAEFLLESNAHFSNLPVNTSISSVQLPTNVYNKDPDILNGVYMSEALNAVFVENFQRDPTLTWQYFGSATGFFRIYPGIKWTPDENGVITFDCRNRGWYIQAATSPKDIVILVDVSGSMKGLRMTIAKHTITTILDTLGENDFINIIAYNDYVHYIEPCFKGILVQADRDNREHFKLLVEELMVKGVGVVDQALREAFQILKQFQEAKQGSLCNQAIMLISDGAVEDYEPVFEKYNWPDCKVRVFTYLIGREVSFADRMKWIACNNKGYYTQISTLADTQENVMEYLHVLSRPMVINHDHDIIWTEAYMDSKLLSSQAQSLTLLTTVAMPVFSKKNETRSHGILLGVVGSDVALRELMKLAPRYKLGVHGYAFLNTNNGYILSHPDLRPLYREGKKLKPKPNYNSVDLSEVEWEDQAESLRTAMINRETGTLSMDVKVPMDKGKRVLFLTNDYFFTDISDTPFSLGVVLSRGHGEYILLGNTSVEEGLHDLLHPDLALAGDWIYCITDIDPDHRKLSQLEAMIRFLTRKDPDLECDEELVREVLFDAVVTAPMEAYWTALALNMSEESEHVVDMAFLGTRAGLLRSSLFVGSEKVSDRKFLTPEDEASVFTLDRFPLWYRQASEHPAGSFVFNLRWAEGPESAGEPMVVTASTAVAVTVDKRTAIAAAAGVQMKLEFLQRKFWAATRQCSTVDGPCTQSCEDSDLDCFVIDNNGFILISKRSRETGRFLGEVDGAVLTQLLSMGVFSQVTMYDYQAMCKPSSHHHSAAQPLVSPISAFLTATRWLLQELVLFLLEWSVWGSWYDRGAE
Chain of CaV1.4 (Q7Z3S7 992-1137 partner limits assumed): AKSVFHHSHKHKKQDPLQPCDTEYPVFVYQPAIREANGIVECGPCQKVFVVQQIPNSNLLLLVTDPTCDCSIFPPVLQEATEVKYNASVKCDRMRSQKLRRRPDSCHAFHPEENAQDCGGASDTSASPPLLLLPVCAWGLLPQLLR
The target in data set [3] is CaV1.4 T1007Y (Homo sapiens, UniProt O60840, T1007Y). Nature of the data set: Whole-cell patch-clamp of ICa in HEK293T cells, CaV1.4 T1007Y mutant. The class given is cell-based.
Chain of CaV1.4 T1007Y (O60840 whole entry T1007Y): as the sequence (O60840 whole entry) above, with T1007Y counted along it
Chain of CaV1.4 T1007Y (Q08289 whole entry partner): as the sequence (Q08289 whole entry partner) above
Chain of CaV1.4 T1007Y (Q7Z3S7 20-991 partner limits assumed): as the sequence (Q7Z3S7 20-991 partner limits assumed) above
Chain of CaV1.4 T1007Y (Q7Z3S7 992-1137 partner limits assumed): as the sequence (Q7Z3S7 992-1137 partner limits assumed) above
In data set [4] the target is CaV1.4 M1129A (Homo sapiens, UniProt O60840, M1129A). Nature of the data set: Whole-cell patch-clamp of ICa in HEK293T cells, CaV1.4 M1129A mutant. The class given is cell-based.
The target of data set [5] is CaV3.2 (Homo sapiens, UniProt O95180). Nature of the data set: Whole-cell patch-clamp of Ca2+ currents. In kind it is cell-based. The method, boiled down:
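HEK293T cells co-transfected (Fugene 6) with CaV3.2 plus β2x13, α2δ-4 and eGFP; whole-cell recordings at room temperature 36–72 h later, 4–8 MΩ pipettes, 50–70% series-resistance compensation, P/−4 leak subtraction. Compound perfused in external solution (vehicle ≤1% DMSO); 0.1 Hz currents, steady-state % inhibition vs vehicle fitted by inhibitor–response regression (0–100 constrained). Boltzmann fits of I–V give Gmax, Vh, k, Vrev.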

The subject of data set [6] is CaV3 channels. To be noted: ref Xiang et al., 2011; cited from earlier work.
Data set [7] concerns the target CaV1.4 M1004A (Homo sapiens, UniProt O60840, M1004A). The data set can be described thus: Whole-cell patch-clamp of ICa in HEK293T cells, CaV1.4 M1004A mutant. The class given is cell-based.
Data set [8] has as its target CaV1.2 (Oryctolagus cuniculus, UniProt P15381). The data set can be described thus: Whole-cell patch-clamp of ICa in HEK293T cells transfected with CaV1.2. To be noted: CaV1.2 WT. In kind it is cell-based, rabbit.
For data set [9], the target named is CaV1.2 V1063M (Oryctolagus cuniculus, UniProt P15381, V1063M). Nature of the data set: Whole-cell patch-clamp of ICa in HEK293T cells, CaV1.2 V1063M mutant. The class given is cell-based, rabbit.
Data set [10] has as its system Cav1.4 ICa in mouse cones. The note with it: 5 μM, ref Davison et al., 2022; cited from earlier work.
The test system of data set [11] is three CaV3 subtypes. To be noted: ref Tringham et al., 2012; cited from earlier work.
Data set [12] concerns Cav1.2. To be noted: ref Wei et al., 2024; cited from earlier work.
The test system of data set [13] is Cav1.4. To be noted: ref Koschak et al., 2003; cited from earlier work.
[14] abbreviates: CaV3.2, inhibition of ICa, Hill fit, mean ± SEM.
Setting [15] is: CaV1.4, drug at 5 µM, Vhold −90 mV.
The mark [16] stands for this setting: CaV3.2, drug at 100 nM, mean ± SEM or median.

Values joined by “and” are separate entries in the source; they are usually repeats but may differ in a detail not shown here. Equal values may be shown once. Where a name gives a salt, the structure may show the parent alone. Marks after values point to notes of the source that are not given here.

For the compound `CC(C)(C)CCN1C[C@@H]2C(CNC(=O)c3cc(Cl)cc(Cl)c3)[C@@H]2C1` (stereo partly shown) [ML218, ML218 hydrochloride], the concentration for half-maximal inhibition (IC50) in data set [1] was 15 ± 2.9 µM; in [2] (CaV1.4 WT), 2.1 ± 0.51 µM; in data set [3] (CaV1.4 T1007Y) it was ~20 µM and 20 µM; in data set [4] it was 0.45 ± 0.16 µM; in data set [5] (setting [14]) it was 0.0237 ± 0.0025 µM; in [5] (CaV3.2 ICa), approximately 0.024 µM. For the same compound, the half-maximal inhibitory concentration (IC50) in [6] was less than 0.5 µM; in data set [7], 310 ± 190 µM; in [8], ~37 µM and 37 µM; in data set [9], 120 ± 60 µM.

As to `CC(C)(C)NC(=O)CN1CCC(CNC(=O)c2cc(F)cc(Cl)c2)CC1` [Z944], the Gmax in data set [2] (setting [15]) is on record as 0.0845 ± 0.0387 nS/pF; in data set [5] (CaV3.2, drug at 100 nM, Boltzmann fit of I-V, mean ± SEM or median), 0.55 ± 0.13 nS/pF. Besides, the Vh in data set [2] (setting [15]) is -6.10 ± 1.54 mV; in [5] (setting [16]), -33.47 ± 3.65 mV. The Vrev in [2] (setting [15]) came to 60.73 ± 4.72 mV; in [5] (CaV3.2, drug at 100 nM), 42.96 ± 1.86 mV. Moreover, the k was 8.89 ± 0.50 mV in data set [2] (setting [15]) and 6.75^† mV in data set [5] (setting [16]). In addition, the “Hill Slope” value is recorded as 0.22 ± 0.04 in data set [2] (CaV1.4 WT, dose-response fit) and 0.82 ± 0.10 in data set [5] (CaV3.2, dose-response fit). The 50% inhibitory concentration (IC50) was 31.5 ± 21 µM in [2] (CaV1.4 WT), 0.26 ± 0.04 µM in [5] (setting [14]) and approximately 0.265 µM in data set [5] (CaV3.2 ICa). In addition, the “IC50 for Cav1.4 higher than that for Cav3.2” value in data set [2] (Cav1.4 versus Cav3.2) was ~ 100 fold. In data set [10], the “effect on amplitude of Cav1.4 ICa” value is given as “increased the amplitude”. The “inhibition of the peak ICa amplitude” value in data set [5] (CaV3.2, drug at 100 nM) is ~ 40%. Further, the “affinity for CaV3 subtypes higher than for CaV2.2 and CaV1.2” value in data set [11] is on record as 70-100 times.

For the compound `COC(=O)C1=C(C)NC(C)=C(C(=O)OC2CCCN(Cc3ccccc3)C2)C1c1cccc([N+](=O)[O-])c1` (stereo not shown) [benidipine], in data set [12], the “higher potency compared to nifedipine” value is 10 fold.

For the compound `COC(=O)C1=C(C)NC(C)=C(C(=O)OC(C)C)C1c1cccc2nonc12` (stereo not shown) [isradipine], the inhibition at 1 µM in [2] (HEK-293T, read-out: inhibition of ICa amplitude) was approximately 78%; in [3] (HEK-293T, read-out: inhibition of ICa) it was approximately 17%. For the same compound, the “increase in the extent of block on shifting Vhold from −90 mV to −50 mV” value in data set [13] is ~ 80%.

As usually defined, the IC50 is the point on the concentration scale where inhibition reaches its midpoint. In general, inhibition refers to the share of the control response that was lost under treatment.
